Test results from ChEMBL document CHEMBL3421610, “Antimalarial activity of 4-amidinoquinoline and 10-amidinobenzonaphthyridine derivatives” (J Med Chem, 2015).
≈ marks a conversion by molar mass, not a printed value. Calls of active or inactive are those of the source. The rule behind the calls is not given here.

Assays:
[1] = Half life in human liver microsomes at 1 uM by LC/MS analysis; type: ADME
How it was run: (§1)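 Compound at 1 µM final, diluted from […], with 0.5 mg/mL pooled human or mouse liver microsomes, NADP, MgCl2 and 0.1 M PBS pH 7.4. Reaction started with 1 U/mL G6PD and shaken at 37 °C. Aliquots quenched in cold acetonitrile at 0, 10, 20, 30 and 60 min and quantified by LC/MS. Half-life from log plot of total ion chromatogram area remaining.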

[2] = Half life in mouse liver microsomes at 1 uM by LC/MS analysis; type: ADME; how it was run: as §1
[3] = test system: Mus musculus; assay: Toxicity in mouse infected with erythrocytic stage of chloroquine resistant Plasmodium berghei ANKA up to 160 mg/kg, po qd administered on day 3, 4 and 5 post infection measured over 30 days; type: organism-based, Erythrocyte; parameters: dose 160 mg/kg, route oral; conditions: in vivo, 720 h
How it was run: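 Male mice of 16-20 g infected intraperitoneally with CQ-resistant P. berghei ANKA (5 x 10^6 infected erythrocytes). Oral dosing once daily on days 3-5, five mice per group. Animals followed for 30 days by blood films; mice losing >20% body weight sacrificed.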

[4] = test system: Plasmodium berghei; assay: Antimalarial activity against erythrocytic stage of chloroquine resistant Plasmodium berghei ANKA infected in mouse assessed as parasite clearance at 160 mg/kg, po qd administered on day 3, 4 and 5 post infection measured on day 2 to 7 post last dose; type: functional, organism-based; parameters: dose 160 mg/kg
How it was run: (§2)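 Male mice of 16-20 g inoculated intraperitoneally with 5 x 10^6 erythrocytes infected with CQ-resistant P. berghei ANKA. Drug given orally as a suspension once daily on days 3, 4 and 5 post-infection, five mice per dose. Parasitemia followed by blood films from day 3, three times weekly for 30 days; infected untreated mice served as negative controls.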

[5] = test system: HepG2; assay: Cytotoxicity against human HepG2 cells after 48 hrs by MTT assay; type: cell-based; conditions: HepG2, 48 h
How it was run: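 HepG2 cells in supplemented MEM, plated at 9570 cells/well in 384-well format and incubated overnight at 37 °C, 5% CO2. Twelve duplicate 1.6-fold dilutions, 57–10,000 ng/ml, incubated 48 h. MTT added for 1 h at room temperature in the dark, formazan dissolved in acidified isopropanol, absorbance read. IC50 by sigmoidal variable-slope nonlinear regression; tryptanthrin control.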

[6] = test system: Plasmodium falciparum; assay: Antimalarial activity against chloroquine-resistant Plasmodium falciparum C235 assessed as growth inhibition after 18 hrs by [3H]-hypoxanthine uptake assay; type: functional, organism-based
How it was run: (§3)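 P. falciparum clones D6, W2 and TM91C235; modified semiautomated microdilution. Compounds in DMSO, diluted in RPMI 1640 with 10% human plasma, tested over (1.56-100) x 10^-9 M; final DMSO 0.25-0.5%. Inoculum 0.5% parasitemia, 1% hematocrit. 24 h incubation, then [3H]-hypoxanthine added, further 18 h. Harvested and read by scintillation counting; IC50 by nonlinear regression.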

[7] = test system: Plasmodium falciparum; assay: Antimalarial activity against chloroquine-sensitive Plasmodium falciparum D6 assessed as growth inhibition after 18 hrs by [3H]-hypoxanthine uptake assay; type: functional, organism-based; how it was run: as §3
[8] = test system: Plasmodium berghei; assay: Antimalarial activity against erythrocytic stage of chloroquine resistant Plasmodium berghei ANKA infected in mouse assessed as cure rate at 160 mg/kg, po qd administered on day 3, 4 and 5 post infection measured 3 times per week for 30 days, starting from day 3 by Thompson test; type: functional, organism-based; parameters: dose 160 mg/kg
How it was run: (§4)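 Male mice of 16-20 g inoculated intraperitoneally with 5 x 10^6 erythrocytes infected with CQ-resistant P. berghei ANKA. Drug given orally as a suspension once daily on days 3, 4 and 5 post-infection, five mice per dose. Blood films from day 3, three times weekly for 30 days. Cure means parasite-negative on day 30 or surviving 30 days. Mice losing >20% body weight sacrificed.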

[9] = test system: Plasmodium falciparum; assay: Antimalarial activity against chloroquine-resistant Plasmodium falciparum W2 assessed as growth inhibition after 18 hrs by [3H]-hypoxanthine uptake assay; type: functional, organism-based; how it was run: as §3
[10] = test system: Salmonella typhi; assay: Mutagenicity in Salmonella typhi by Ames test; type: toxicity, organism-based; conditions: salmonella enterica subsp. enterica […]
[11] = target: hERG (KCNH2) (Homo sapiens, UniProt Q12809); assay: Inhibition of human ERG expressed in CHL cells assessed as tail current at 10 uM after 7 mins by patch clamp assay relative to control; type: cell-based; conditions: CHL cells expressing human ERG
[12] = test system: Plasmodium berghei; assay: Antimalarial activity against erythrocytic stage of chloroquine resistant Plasmodium berghei ANKA infected in mouse assessed as cure rate at 60 mg/kg, po qd administered on day 3, 4 and 5 post infection measured 3 times per week for 30 days, starting from day 3 by Thompson test; type: functional, organism-based; parameters: dose 60 mg/kg; how it was run: as §4
[13] = test system: Plasmodium berghei; assay: Antimalarial activity against erythrocytic stage of chloroquine resistant Plasmodium berghei ANKA infected in mouse assessed as cure rate at 15 mg/kg, po qd administered on day 3, 4 and 5 post infection measured 3 times per week for 30 days, starting from day 3 by Thompson test; type: functional, organism-based; parameters: dose 15 mg/kg; how it was run: as §4
[14] = test system: Plasmodium berghei; assay: Antimalarial activity against erythrocytic stage of chloroquine resistant Plasmodium berghei ANKA infected in mouse assessed as reduction of parasitemia at 160 mg/kg, po qd administered on day 3, 4 and 5 post infection measured 2 days post last dose relative to control; type: functional; parameters: scale not given: the % may be the effect or the level left; how it was run: as §2
[15] = AUCinfinity in ICR mouse at 80 mg/kg, po; type: ADME, organism-based; parameters: time infinity, dose 80 mg/kg, route oral; conditions: plasma
How it was run: (§5)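 Male 7-week-old ICR mice, 23–28 g, given a single intragastric dose of 80 mg/kg in DD water (100 µL/20 g). Three mice per time point; whole blood taken by cardiac puncture into lithium heparin tubes and spun to plasma. Parameters come from plasma concentration–time curves of parent drug. t1/2 = ln2/kel from the log plot. AUC by linear trapezoidal rule, extrapolated to infinity; MRT = AUMC/AUC.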

[16] = Tmax in ICR mouse at 80 mg/kg, po; type: ADME, organism-based; parameters: dose 80 mg/kg, route oral; conditions: in vivo; how it was run: as §5
[17] = Apparent oral clearance in ICR mouse at 80 mg/kg; type: ADME, organism-based; parameters: dose 80 mg/kg, route oral; conditions: in vivo
[18] = Mean residence time in ICR mouse at 80 mg/kg, po; type: ADME, organism-based; parameters: dose 80 mg/kg, route oral; conditions: in vivo; how it was run: as §5
[19] = AUClast in ICR mouse at 80 mg/kg, po; type: ADME, organism-based; parameters: time 0 - last, dose 80 mg/kg, route oral; conditions: plasma
[20] = Cmax in ICR mouse at 80 mg/kg, po; type: ADME, organism-based; parameters: dose 80 mg/kg, route oral; conditions: in vivo; how it was run: as §5
[21] = test system: Plasmodium berghei; assay: Antimalarial activity against erythrocytic stage of chloroquine resistant Plasmodium berghei ANKA infected in mouse assessed as cure rate at 120 mg/kg, po qd administered on day 3, 4 and 5 post infection measured 3 times per week for 30 days, starting from day 3 by Thompson test; type: functional, organism-based; parameters: dose 120 mg/kg; how it was run: as §4
[22] = Elimination half life in ICR mouse at 80 mg/kg, po; type: ADME, organism-based; parameters: dose 80 mg/kg, route oral; conditions: in vivo, read-out: beta t1/2 (converted); how it was run: as §5
[23] = Apparent volume of distribution during terminal phase in ICR mouse at 80 mg/kg, po; type: ADME, organism-based; parameters: dose 80 mg/kg, route oral; conditions: in vivo, read-out: Vz/F

Chain of hERG (KCNH2) (Q12809 whole entry): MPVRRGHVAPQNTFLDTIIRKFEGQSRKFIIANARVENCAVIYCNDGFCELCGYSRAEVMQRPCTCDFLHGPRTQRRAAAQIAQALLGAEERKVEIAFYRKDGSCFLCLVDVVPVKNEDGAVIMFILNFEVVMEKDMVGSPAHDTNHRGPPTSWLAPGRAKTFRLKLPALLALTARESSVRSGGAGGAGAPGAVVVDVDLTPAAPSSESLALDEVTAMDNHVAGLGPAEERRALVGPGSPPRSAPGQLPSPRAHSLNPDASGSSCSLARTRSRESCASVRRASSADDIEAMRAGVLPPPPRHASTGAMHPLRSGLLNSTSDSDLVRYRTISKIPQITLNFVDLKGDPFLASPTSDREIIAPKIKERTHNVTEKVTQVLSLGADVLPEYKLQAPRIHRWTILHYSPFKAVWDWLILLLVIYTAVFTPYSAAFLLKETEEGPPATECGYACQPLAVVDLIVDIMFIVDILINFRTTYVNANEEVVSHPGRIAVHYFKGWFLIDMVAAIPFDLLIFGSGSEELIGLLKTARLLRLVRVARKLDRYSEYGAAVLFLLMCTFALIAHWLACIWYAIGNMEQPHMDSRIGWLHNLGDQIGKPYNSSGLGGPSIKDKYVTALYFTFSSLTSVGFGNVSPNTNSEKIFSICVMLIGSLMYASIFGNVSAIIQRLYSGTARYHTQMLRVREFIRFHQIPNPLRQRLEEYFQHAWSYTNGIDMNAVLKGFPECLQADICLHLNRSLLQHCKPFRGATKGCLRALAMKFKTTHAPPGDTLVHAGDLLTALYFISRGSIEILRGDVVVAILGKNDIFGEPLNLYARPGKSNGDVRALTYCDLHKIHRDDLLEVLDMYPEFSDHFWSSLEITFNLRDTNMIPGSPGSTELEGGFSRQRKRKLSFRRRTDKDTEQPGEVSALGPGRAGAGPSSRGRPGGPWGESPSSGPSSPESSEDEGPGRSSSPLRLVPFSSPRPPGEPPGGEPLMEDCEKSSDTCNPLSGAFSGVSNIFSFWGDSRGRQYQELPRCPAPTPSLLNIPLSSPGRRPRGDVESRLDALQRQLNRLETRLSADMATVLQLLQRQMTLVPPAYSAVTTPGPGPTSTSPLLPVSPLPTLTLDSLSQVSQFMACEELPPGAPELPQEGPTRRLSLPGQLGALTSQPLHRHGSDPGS

C/C(=N/c1ccnc2cc(Cl)ccc12)NC1CCN(C(C)C)CC1
half-life at 1 µM [1]: > 1 h
half-life at 1 µM [2]: > 1 h
Activity [3]: Non-toxic
Activity [4]: Active
IC50 [5]: 5.71 µg/mL (≈ 16.6 µM)
IC50 [6]: 134 nM
IC50 [7]: 108 nM
Activity [8]: inactive
IC50 [9]: 166 nM

CN(C)CCCN/C(=N\c1ccnc2cc(Cl)ccc12)c1ccc(Cl)cc1
Activity [10]: Non-toxic
half-life at 1 µM [1]: 0.8 h
half-life at 1 µM [2]: 0.583 h
IC50 [5]: 1.93 µg/mL (≈ 4.8 µM)
IC50 [6]: 1.1 nM
IC50 [7]: 2 nM
IC50 [9]: 2.9 nM
inhibition at 7 min, 10 µM [11]: 115%

COc1ccc2nc3cc(Cl)ccc3c(N/C(=N/CCCN(C)C)c3ccc(Cl)cc3)c2n1
Activity [10]: Non-toxic
half-life at 1 µM [1]: 0.533 h
half-life at 1 µM [2]: > 1 h
Activity [3]: Non-toxic
IC50 [5]: 2.51 µg/mL (≈ 5.2 µM)
IC50 [6]: 4.3 nM
IC50 [7]: 2.8 nM
IC50 [9]: 6.6 nM
Activity [12]: Active
inhibition at 7 min, 10 µM [11]: 77%
Activity [13]: Active

CCN(CC)CCCCN/C(C)=N\c1ccnc2cc(Cl)ccc12
half-life at 1 µM [1]: > 1 h
half-life at 1 µM [2]: > 1 h
Activity [3]: Non-toxic
Activity [4]: Active
IC50 [5]: 2.68 µg/mL (≈ 7.73 µM)
IC50 [6]: 26 nM
IC50 [7]: 24.9 nM
Activity [8]: inactive
IC50 [9]: 98.3 nM

C/C(=N/c1ccnc2cc(Cl)ccc12)NCCCN1CCCCC1
half-life at 1 µM [1]: > 1 h
half-life at 1 µM [2]: 0.417 h
Activity [3]: Non-toxic
IC50 [5]: 23.3 µg/mL (≈ 67.5 µM)
IC50 [6]: 14 nM
IC50 [7]: 25 nM
Activity [8]: inactive
Activity [14]: 95.4%
IC50 [9]: 36 nM
inhibition at 7 min, 10 µM [11]: 27.7%

CCN(CC)CCC/N=C(\C)N(CCCN(CC)CC)c1c2ccc(Cl)cc2nc2ccc(OC)nc12
AUC(0-inf) [15]: 8950 ng·h/mL
Activity [10]: Non-toxic
half-life at 1 µM [1]: > 1 h
half-life at 1 µM [2]: > 1 h
Activity [3]: Non-toxic
Tmax [16]: 2 h
IC50 [5]: 3.04 µg/mL (≈ 5.78 µM)
CL/F [17]: 150 mL/min/kg
IC50 [6]: 5.1 nM
MRT [18]: 22.1 h
AUC(0-t) [19]: 4930 ng·h/mL
IC50 [7]: 1.3 nM
Cmax [20]: 222 ng/mL
IC50 [9]: 9.5 nM
Activity [12]: Active
Activity [21]: Active
half-life [22]: 47.5 h
inhibition at 7 min, 10 µM [11]: 13.8%
Vd/F [23]: 610 L/kg

CCN(CC)CC(C)(C)C/N=C(/Nc1c2ccc(Cl)cc2nc2ccc(OC)nc12)c1ccccc1
half-life at 1 µM [1]: > 1 h
half-life at 1 µM [2]: > 1 h
Activity [3]: Non-toxic
IC50 [5]: > 24.2 µg/mL
IC50 [6]: 29.7 nM
IC50 [7]: 21.8 nM
IC50 [9]: 61 nM
Activity [12]: Active
inhibition at 7 min, 10 µM [11]: 10%
Activity [13]: Active

COc1ccc2nc3cc(Cl)ccc3c(N/C(C)=N/CCCN(C)C)c2n1
half-life at 1 µM [1]: > 1 h
half-life at 1 µM [2]: 0.7 h
Activity [3]: Non-toxic
IC50 [5]: 18.1 µg/mL (≈ 46.8 µM)
IC50 [6]: 51.3 nM
IC50 [7]: 26 nM
IC50 [9]: 100 nM
Activity [21]: Active
inhibition at 7 min, 10 µM [11]: 91.5%

C/C(=N/c1ccnc2cc(Cl)ccc12)NCCCCN1CCCCC1
half-life at 1 µM [1]: > 1 h
half-life at 1 µM [2]: > 1 h
Activity [3]: Non-toxic
Activity [4]: Active
IC50 [5]: 9.81 µg/mL (≈ 27.3 µM)
IC50 [6]: 64 nM
IC50 [7]: 62 nM
Activity [8]: inactive
IC50 [9]: 126 nM
